Assay results: ChEMBL document CHEMBL3108696, “Structure-activity relationships of chromone derivatives toward the mechanism of interaction with and inhibition of breast cancer resistance protein ABCG2” (J Med Chem, 2013); call rule not given here

Legend:
[1] = target: T1, Broad substrate specificity ATP-binding cassette transporter ABCG2 (Homo sapiens, UniProt Q9UNQ0); test: […] expressed in Sf9 insect cell membranes at 20 uM after 30 mins by colorimetric analysis relative to basal control in presence of sodium orthovanadate; details: sf9, 0.5 h
T1 sequence (Q9UNQ0 whole entry): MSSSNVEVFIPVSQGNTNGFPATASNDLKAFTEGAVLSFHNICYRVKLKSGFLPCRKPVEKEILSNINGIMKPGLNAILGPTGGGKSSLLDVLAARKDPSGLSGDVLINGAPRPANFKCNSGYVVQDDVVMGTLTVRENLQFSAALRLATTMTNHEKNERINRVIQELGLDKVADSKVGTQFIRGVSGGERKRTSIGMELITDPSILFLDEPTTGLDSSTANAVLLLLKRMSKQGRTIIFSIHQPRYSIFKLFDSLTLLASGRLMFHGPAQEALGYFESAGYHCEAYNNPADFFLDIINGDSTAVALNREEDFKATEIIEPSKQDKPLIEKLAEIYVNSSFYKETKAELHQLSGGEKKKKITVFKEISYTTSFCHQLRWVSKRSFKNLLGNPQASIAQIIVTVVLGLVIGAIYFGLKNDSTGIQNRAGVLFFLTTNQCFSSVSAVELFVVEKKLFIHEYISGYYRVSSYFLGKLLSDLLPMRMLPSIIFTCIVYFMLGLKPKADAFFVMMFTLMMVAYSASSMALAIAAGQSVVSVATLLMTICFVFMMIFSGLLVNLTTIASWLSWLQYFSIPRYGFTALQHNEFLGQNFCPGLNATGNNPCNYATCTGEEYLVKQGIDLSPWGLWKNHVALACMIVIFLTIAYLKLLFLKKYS
How it was run: (§1)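 Basal vanadate-sensitive ATPase assay on cholesterol-loaded membranes from human ABCG2-expressing Sf9 cells (0.5 mg/mL; 10 μg/sample). Buffer: 50 mM Tris-HCl, 50 mM NaCl, pH 8.0, with azide, ouabain, DTT and EGTA, ± 0.33 mM orthovanadate. Compound at 2 μM, or substrates nilotinib 0.1 μM, quercetin 2 μM, prazosin 20 μM. ATP-Mg 3.9 mM, 30 min at 37 °C. Phosphate read by molybdate/ascorbate at 880 nm.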

[2] = target: Multidrug resistance-associated protein 1 (Homo sapiens, UniProt P33527); test: Inhibition of ABCC1 (unknown origin)-mediated calcein-AM efflux expressed in HEK293 cells at 5 uM after 30 mins by flow cytometric analysis; assay type: cell-based; details: hek293, 0.5 h
ABCG2 [3] = target: T2, ABCG2 (Homo sapiens, UniProt Q9UNQ0); test: Inhibition of ABCG2 in mitoxantrone-selected human H460 cells assessed as reversal of mitoxantrone-resistance at 0.2 uM after 72 hrs by MTT assay relative to control; assay type: cell-based; details: probe mitoxantrone
T2 sequence (Q9UNQ0 whole entry): T1 sequence (Q9UNQ0 whole entry)

[4] = target: T1, Broad substrate specificity ATP-binding cassette transporter ABCG2; test: Inhibition of ABCG2 (unknown origin)-mediated mitoxantrone efflux expressed in HEK293 cells after 30 mins by flow cytometric analysis; assay type: cell-based
ABCG2 [5] = target: T2, ABCG2; test: Inhibition of ABCG2 in mitoxantrone-selected human H460 cells assessed as reversal of mitoxantrone-resistance at 1 uM after 72 hrs by MTT assay relative to control; assay type: cell-based; details: probe mitoxantrone
[6] = target: T1, Broad substrate specificity ATP-binding cassette transporter ABCG2; test: Binding affinity to ABCG2 (unknown origin) expressed in HEK293 cells assessed as modulation of 5D3 binding at 5 uM after 45 mins by flow cytometric analysis relative to Ko143; assay type: cell-based; details: hek293, 0.75 h
How it was run: (§2)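 5D3 shift assay on ABCG2-transfected HEK293 cells (0.5 × 10^6 cells/tube) in PBS with 0.5% BSA. Compound at 2 or 5 μM plus 5D3 anti-ABCG2 antibody or isotype control (1 μg/mL), 45 min at 37 °C. Anti-mouse Alexa Fluor 488 secondary (3 μg/mL), 30 min at 37 °C. Binding read by flow cytometry, expressed relative to 2 μM Ko143 (100%). Mean ± SD of ≥3 independent experiments.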

[7] = target: T1, Broad substrate specificity ATP-binding cassette transporter ABCG2; test: Inhibition of ABCG2-mediated mitoxantrone efflux in mitoxantrone-selected human H460 cells after 30 mins by flow cytometric analysis; assay type: cell-based
ABCG2 [8] = target: T2, ABCG2; test: Inhibition of ABCG2 (unknown origin)-mediated mitoxantrone efflux expressed in HEK293 cells at 5 to 10 uM after 30 mins by flow cytometric analysis relative to control; assay type: cell-based; details: HEK293 cells expressing ABCG2, probe mitoxantrone, read-out: Imax
[9] = target: T1, Broad substrate specificity ATP-binding cassette transporter ABCG2; test: Inhibition of human ABCG2 ATPase activity expressed in Sf9 insect cell membranes at 2 uM after 30 mins by colorimetric analysis relative to basal control in presence of sodium orthovanadate; details: sf9, 0.5 h; how it was run: as §1
[10] = target: T1, Broad substrate specificity ATP-binding cassette transporter ABCG2; test: Inhibition of ABCG2 (unknown origin)-mediated BODIPY-prazosin efflux expressed in HEK293 cells at 1 to 5 uM after 30 mins by flow cytometric analysis; assay type: cell-based; details: hek293, 0.5 h
How it was run: (§3)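 Cells seeded at 1.5 × 10^5 cells/well and grown 48 h were exposed to BODIPY-prazosin (0.2 μM) or pheophorbide A (2 μM) for 30 min at 37 °C with or without compound. After washing and trypsinization, intracellular fluorescence was read by flow cytometry (FL4, ≥10 000 events). Percent inhibition = (C−M)/(Cev−M)×100, where Cev is from ABCG2-negative control cells.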

ABCG2 [11] = target: T2, ABCG2; test: Inhibition of ABCG2-mediated mitoxantrone efflux in mitoxantrone-selected human H460 cells at 5 to 10 uM after 30 mins by flow cytometric analysis relative to control; assay type: cell-based; details: probe mitoxantrone, read-out: Imax
ABCG2 [12] = target: T2, ABCG2; test: Inhibition of ABCG2 (unknown origin)-mediated pheophorbide A efflux expressed in HEK293 cells at 1 to 5 uM after 30 mins by flow cytometric analysis relative to control; assay type: cell-based; details: HEK293 cells expressing ABCG2, probe pheophorbide A, read-out: Imax; how it was run: as §3
[13] = target: T1, Broad substrate specificity ATP-binding cassette transporter ABCG2; test: Inhibition of human ABCG2 expressed in Sf9 insect cell membranes assessed as inhibition of quercetin-stimulated ATPase activity after 30 mins by colorimetric analysis in presence of sodium orthovanadate; details: for inhibition (INH): human, sf9, 0.5 h
How it was run: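 Quercetin (2 μM)-stimulated vanadate-sensitive ATPase assay on cholesterol-loaded ABCG2 Sf9 membranes (10 μg/sample) in Tris/NaCl buffer, pH 8.0. Compound at 0.01, 0.03, 0.5 and 2 μM. ATP-Mg 3.9 mM, 30 min at 37 °C. Released phosphate read colorimetrically at 880 nm. IC50 estimated as 50% inhibition of initial activity; three independent experiments.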

[14] = target: T1, Broad substrate specificity ATP-binding cassette transporter ABCG2; test: Binding affinity to ABCG2 (unknown origin) expressed in HEK293 cells assessed as modulation of 5D3 binding at 2 uM after 45 mins by flow cytometric analysis relative to Ko143; assay type: cell-based; details: hek293, 0.75 h; how it was run: as §2
[15] = target: ATP-dependent translocase ABCB1 (Homo sapiens, UniProt P08183); test: Inhibition of ABCB1 (unknown origin)-mediated rhodamine 123 efflux expressed in mouse NIH/3T3 cells at 5 uM after 30 mins by flow cytometric analysis; assay type: cell-based; details: nih/3t3, 0.5 h
[16] = target: T1, Broad substrate specificity ATP-binding cassette transporter ABCG2; test: […] expressed in Sf9 insect cell membranes at 0.1 uM after 30 mins by colorimetric analysis relative to basal control in presence of sodium orthovanadate; details: sf9, 0.5 h; how it was run: as §1

Chain of ATP-dependent translocase ABCB1 (P08183 whole entry): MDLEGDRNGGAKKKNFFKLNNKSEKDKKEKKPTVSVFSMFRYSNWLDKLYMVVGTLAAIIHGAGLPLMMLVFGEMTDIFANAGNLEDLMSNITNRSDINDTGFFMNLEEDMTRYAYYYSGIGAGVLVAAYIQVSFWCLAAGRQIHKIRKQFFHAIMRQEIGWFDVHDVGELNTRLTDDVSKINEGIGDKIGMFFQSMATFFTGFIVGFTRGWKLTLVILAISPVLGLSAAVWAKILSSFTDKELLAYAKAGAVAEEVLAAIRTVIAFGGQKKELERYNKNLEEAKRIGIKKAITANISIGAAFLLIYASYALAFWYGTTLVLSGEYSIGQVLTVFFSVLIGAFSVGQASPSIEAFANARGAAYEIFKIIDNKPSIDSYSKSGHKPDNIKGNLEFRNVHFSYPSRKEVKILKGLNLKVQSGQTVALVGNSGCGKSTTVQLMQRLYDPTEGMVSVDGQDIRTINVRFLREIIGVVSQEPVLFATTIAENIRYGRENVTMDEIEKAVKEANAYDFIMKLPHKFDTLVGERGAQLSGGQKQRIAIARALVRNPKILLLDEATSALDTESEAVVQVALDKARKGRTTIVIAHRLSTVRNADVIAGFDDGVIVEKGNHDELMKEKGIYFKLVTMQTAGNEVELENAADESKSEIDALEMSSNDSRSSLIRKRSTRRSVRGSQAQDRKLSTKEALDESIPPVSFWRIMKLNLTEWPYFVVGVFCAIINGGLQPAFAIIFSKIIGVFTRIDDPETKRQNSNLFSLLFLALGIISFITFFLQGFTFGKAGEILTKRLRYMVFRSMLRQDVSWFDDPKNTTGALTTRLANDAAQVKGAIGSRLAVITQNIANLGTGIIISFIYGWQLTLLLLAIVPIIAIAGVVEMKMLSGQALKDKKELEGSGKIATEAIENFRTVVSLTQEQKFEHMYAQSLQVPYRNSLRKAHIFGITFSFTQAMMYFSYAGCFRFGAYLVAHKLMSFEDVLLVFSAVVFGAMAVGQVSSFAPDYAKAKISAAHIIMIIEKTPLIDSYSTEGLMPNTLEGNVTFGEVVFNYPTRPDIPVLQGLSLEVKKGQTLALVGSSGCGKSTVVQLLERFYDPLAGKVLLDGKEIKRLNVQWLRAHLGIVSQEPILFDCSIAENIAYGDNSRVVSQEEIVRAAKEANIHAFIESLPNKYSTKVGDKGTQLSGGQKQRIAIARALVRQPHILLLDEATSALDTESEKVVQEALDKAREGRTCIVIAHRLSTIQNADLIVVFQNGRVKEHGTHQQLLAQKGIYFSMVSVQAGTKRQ
Chain of Multidrug resistance-associated protein 1 (P33527 whole entry): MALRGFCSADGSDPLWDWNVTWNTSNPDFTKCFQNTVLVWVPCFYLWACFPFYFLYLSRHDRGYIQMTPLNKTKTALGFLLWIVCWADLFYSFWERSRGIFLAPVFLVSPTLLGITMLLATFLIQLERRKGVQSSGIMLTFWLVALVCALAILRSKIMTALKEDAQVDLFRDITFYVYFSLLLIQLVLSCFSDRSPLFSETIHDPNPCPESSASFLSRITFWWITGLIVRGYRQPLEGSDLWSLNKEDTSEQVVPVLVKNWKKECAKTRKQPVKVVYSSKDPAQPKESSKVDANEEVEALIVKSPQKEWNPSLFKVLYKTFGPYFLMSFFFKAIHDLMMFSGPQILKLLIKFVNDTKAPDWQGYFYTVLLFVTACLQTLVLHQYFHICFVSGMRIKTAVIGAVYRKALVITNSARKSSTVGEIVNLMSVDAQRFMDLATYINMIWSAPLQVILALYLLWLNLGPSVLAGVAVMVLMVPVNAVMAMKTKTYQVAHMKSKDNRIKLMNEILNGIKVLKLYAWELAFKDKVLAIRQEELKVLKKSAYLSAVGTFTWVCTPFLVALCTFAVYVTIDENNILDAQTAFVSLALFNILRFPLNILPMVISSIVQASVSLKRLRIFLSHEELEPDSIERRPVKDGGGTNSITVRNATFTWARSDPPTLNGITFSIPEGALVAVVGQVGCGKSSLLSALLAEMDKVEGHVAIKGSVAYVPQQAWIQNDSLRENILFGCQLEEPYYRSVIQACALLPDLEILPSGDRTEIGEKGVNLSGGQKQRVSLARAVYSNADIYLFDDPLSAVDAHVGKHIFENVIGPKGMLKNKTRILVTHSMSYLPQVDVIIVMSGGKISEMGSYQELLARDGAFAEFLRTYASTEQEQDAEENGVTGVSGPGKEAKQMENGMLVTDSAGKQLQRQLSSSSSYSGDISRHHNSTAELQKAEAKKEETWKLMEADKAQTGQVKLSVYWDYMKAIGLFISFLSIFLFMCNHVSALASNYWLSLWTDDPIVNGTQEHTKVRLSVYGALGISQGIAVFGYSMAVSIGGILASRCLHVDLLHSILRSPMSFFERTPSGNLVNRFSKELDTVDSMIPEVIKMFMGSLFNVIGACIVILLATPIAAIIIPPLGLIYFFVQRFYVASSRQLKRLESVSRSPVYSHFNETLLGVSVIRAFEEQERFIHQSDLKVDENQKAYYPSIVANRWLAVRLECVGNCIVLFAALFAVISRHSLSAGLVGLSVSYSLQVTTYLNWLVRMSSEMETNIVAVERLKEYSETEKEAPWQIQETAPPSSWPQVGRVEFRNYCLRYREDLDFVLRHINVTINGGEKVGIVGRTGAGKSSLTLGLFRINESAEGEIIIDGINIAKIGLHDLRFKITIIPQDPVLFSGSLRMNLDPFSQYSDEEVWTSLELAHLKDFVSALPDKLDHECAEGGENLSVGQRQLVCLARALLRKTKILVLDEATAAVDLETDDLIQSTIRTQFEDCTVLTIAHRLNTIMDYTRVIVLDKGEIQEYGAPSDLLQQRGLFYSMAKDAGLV

COc1cc2nc(N3CCN(C(=O)c4ccco4)CC3)nc(N)c2cc1OC [PRAZOSIN]
fold change (FC) [1]: 2.4

COc1ccc2c(CCNC(=O)c3cc(=O)c4c(OCc5ccc(Br)cc5)cccc4o3)c[nH]c2c1
inhibition (INH) [2]: Not Active | inhibition at 72 h, 0.2 µM (ABCG2 [3]): > 50% | EC50 [4]: 100 nM | inhibition at 72 h, 1 µM (ABCG2 [5]): > 72% | Activity [6]: 101% | EC50 [7]: 80 nM | Emax at 0.5 h (ABCG2 [8]): 97% | inhibition (INH) [9]: Active | inhibition (INH) [10]: Active | Emax at 0.5 h (ABCG2 [11]): 89% | Emax at 0.5 h (ABCG2 [12]): 80% | IC50 [13]: 290 nM | inhibition (INH) [13]: Dose-dependent effect | Activity [14]: 96.4% | inhibition (INH) [15]: Not Active

Cn1cc(CCNC(=O)c2cc(=O)c3c(OCc4ccc(Br)cc4)cccc3o2)c2ccccc21
inhibition (INH) [2]: Not Active | inhibition at 72 h, 0.2 µM (ABCG2 [3]): > 4% | EC50 [4]: 300 nM | inhibition at 72 h, 1 µM (ABCG2 [5]): > 61% | Activity [6]: 98% | EC50 [7]: 220 nM | Emax at 0.5 h (ABCG2 [8]): 85% | inhibition (INH) [9]: Active | inhibition (INH) [10]: Active | Emax at 0.5 h (ABCG2 [11]): 102% | Emax at 0.5 h (ABCG2 [12]): 80% | IC50 [13]: 1100 nM | inhibition (INH) [13]: Dose-dependent effect | Activity [14]: 88.7% | inhibition (INH) [15]: Not Active

Cc1cn(-c2cc(NC(=O)c3ccc(C)c(Nc4nccc(-c5cccnc5)n4)c3)cc(C(F)(F)F)c2)cn1 [NILOTINIB]
fold change (FC) [16]: 3.2
